# Assay outcomes deposited in PubChem BioAssay by several laboratories.
# Sampled rows, rich in hits. Any-hit rate of the full collection: about 2.9%.
# SENP1 inh = human SENP1 catalytic domain inhibitors, primary screen, biochemical, FRET, uHTS | recombinant SENP1 catalytic domain, CyPet-SUMO1-YPet FRET cleavage | hit rate 0.21% among 360,000 | inhibition, % at 10 µM | AID 624204, 2012 | Sentrin-specific protease 1 (Homo sapiens), Q9P0U3;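 active = inhibition at least 30% at 10 µM, raw YFP signal under a set limit, fluorescence ratio 0.5 to 1.5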
#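 Compound: 10 µM single point, 0.5% DMSO; Test system: hSENP1 catalytic domain, recombinant; Timing: 50 min reaction at room temperature; Technique: FRET, CFP and YFP emission; Control set: no-enzyme wells low, DMSO-plus-enzyme wells high control.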
# SENP6 inh = SENP6 protease inhibitors, primary screen, biochemical, luminescence, uHTS. inhibition, % at 10 µM. Sentrin-specific protease 6 (Homo sapiens), Q9GZR1. hit rate 1.8% among 330,000. Recombinant SENP6 catalytic domain, aminoluciferin luminescence;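 active = inhibition above about 50% at the single tested dose, limit read from the data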
# SENP8 block-1 = SENP8 protease inhibitors, primary screen, biochemical, luminescence. purified SENP8, Z-RLRGG-aminoluciferin cleavage. hit rate 1.2% among 330,000. inhibition, % at 10 µM. Sentrin-specific protease 8 (Homo sapiens), Q96LD8; in the data active = inhibition above about 50%
# Target sequence (Q96LD8 whole entry, looked up): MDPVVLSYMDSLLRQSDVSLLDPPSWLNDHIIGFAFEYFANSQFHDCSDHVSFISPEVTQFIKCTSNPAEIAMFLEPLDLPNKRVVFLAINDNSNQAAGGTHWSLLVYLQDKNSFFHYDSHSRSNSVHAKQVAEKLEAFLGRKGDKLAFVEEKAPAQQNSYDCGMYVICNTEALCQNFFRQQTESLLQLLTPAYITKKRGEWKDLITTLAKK
# SENP7 block = SENP7 protease inhibitors, primary screen, biochemical, luminescence, uHTS; recombinant SENP7, Z-RLRGG-aminoluciferin luminescence, 40 min; AID 434973, 2010; inhibition, % at 5 µM; hit rate 1.5% among 330,000;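 active = inhibition above about 50% at the single test dose, limit read from the data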
# Target sequence (Q9BQF6 706-1050 limits assumed): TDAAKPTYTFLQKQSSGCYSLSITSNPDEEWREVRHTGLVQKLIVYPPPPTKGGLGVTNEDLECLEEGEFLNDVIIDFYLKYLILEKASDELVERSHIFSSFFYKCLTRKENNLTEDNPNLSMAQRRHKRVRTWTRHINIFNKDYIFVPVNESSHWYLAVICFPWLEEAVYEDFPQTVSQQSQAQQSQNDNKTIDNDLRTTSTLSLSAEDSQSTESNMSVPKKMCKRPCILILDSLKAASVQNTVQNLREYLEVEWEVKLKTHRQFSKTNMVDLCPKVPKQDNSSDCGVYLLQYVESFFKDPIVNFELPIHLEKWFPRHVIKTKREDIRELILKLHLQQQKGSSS
# HSP90 inh = HSP90 inhibitors, primary screen, cell lysate, luminescence | Rabbit reticulocyte lysate, luciferase refolding luminescence, 3 h | inhibition, % at 5.6 µM | hit rate 0.91% among 290,000 | Heat shock protein HSP 90 (rabbit reticulocyte lysate; luciferase refolding);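 active = inhibition above the screen-wide mean plus 3 SD, computed separately per campaign, cut at about 16% in these data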;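 also: inhibitors lower the luminescence because luciferase stays unfolded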
# SENP8 block-2 = human SENP8 protease inhibitors, primary screen, biochemical, fluorescence, Nedd8 protein substrate, uHTS. inhibition, % at 20 µM. Sentrin-specific protease 8 (Homo sapiens), Q96LD8. hit rate 0.64% among 360,000. recombinant SENP8; in the data active = inhibition mostly above about 40%, no sharp cut-off; inactive = mostly below about 27%
# HSP90 inh confirm = HSP90 inhibitors, confirmation, cell lysate, luminescence | shares compounds with HSP90 inh | AID 1846, 2009 | hit rate 64% among 2,300 | inhibition, % at 5.9 µM | rabbit reticulocyte lysate, luciferase refolding luminescence, 3 h; in the data active = inhibition above about 18%
# luciferase ctr = firefly luciferase inhibitors, HSP90 counter-screen, confirmation, artefact control for HSP90 inhibitor project, biochemical, luminescence, triplicate | inhibition, % at 5.9 µM | hit rate 48% among 2,300 | AID 1847, 2009 | purified native firefly luciferase | shares compounds with HSP90 inh;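 active = inhibition above the mean inhibition of all tested sample wells plus 3 SD, cut at about 10% in these data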
# SENP8 conf = SENP8 protease inhibitors, retest, confirmation, biochemical, luminescence, single concentration; shares compounds with SENP7 block; Recombinant SENP8, Z-RLRGG-aminoluciferin luminescence, 60 min; inhibition, % at 12.5 µM; hit rate 40% among 6,200; AID 488912, 2010;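 active = mean inhibition across replicates above about 50%, limit read from the data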
# SENP6 confirm = SENP6 protease inhibitors, confirmation, biochemical, luminescence, single concentration. shares compounds with SENP7 block. recombinant SENP6, Z-RLRGG-aminoluciferin luminescence. inhibition, % at 12.5 µM. hit rate 58% among 6,200
# SENP7 conf = SENP7 protease inhibitors, retest, confirmation, biochemical, luminescence, single concentration; recombinant SENP7, Z-RLRGG-aminoluciferin luminescence, 40 min; hit rate 69% among 6,200; AID 488917, 2010; shares compounds with SENP7 block; inhibition, % at 12.5 µM
# Casp3 select = caspase-3 protease inhibitors, confirmation, selectivity assay for SENP inhibitor project, biochemical, single concentration | shares compounds with SENP7 block | purified caspase-3, Z-DEVD-aminoluciferin luminescence, 60 min | inhibition, % at 12.5 µM | hit rate 60% among 6,200;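 active = mean inhibition above about 50%, limit read from the data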
# Luc interf = interferes with luciferase luminescence in SENP counter-screen | hit rate 39% among 6,200 | Pre-incubated SENP8/Z-RLRGG-aminoluciferin, luciferase luminescence interference | inhibition, % at 12.5 µM | shares compounds with SENP7 block;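 active = mean inhibition above about 50% when retested at one dose, limit read from the data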
# Hits are given with their value; . = inactive; / = no result given.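 The calls were made as follows, unless noted: active = mean inhibition above about 50% in the one-dose retest (limit read from the data); inactive = the rest.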
SMILES,SENP1 inh,SENP6 inh,SENP8 block-1,SENP7 block,HSP90 inh,SENP8 block-2,HSP90 inh confirm,luciferase ctr,others
CN1C=CC(=C2C(=O)c3ccccc3C2=O)C=C1,/,.,.,.,.,/,/,/,
CCc1ccc(NC(=O)c2cnn3ccccc23)cc1,.,90.7,88.8,94.7,65.3,.,78.3,71.1,SENP8 conf=93.2;SENP6 confirm=94.0;SENP7 conf=100.6;Casp3 select=92.6;Luc interf=93.5
Cc1ccc(/C=C/C(=O)c2ccccc2O)cc1,.,.,.,.,.,.,/,/,
COc1cc(/C=N/NC(=Nc2ccc(C)cc2)c2nc3ccccc3s2)ccc1O,.,.,.,.,57,.,57,49,
O=C(C=Cc1cccs1)c1ccc(Cl)s1,.,/,/,/,/,.,/,/,
O=C(OCC(=O)N1CCc2ccccc21)c1ccncc1,.,.,.,.,/,.,/,/,
Cc1csc(NC(=O)c2cn3ccccc3n2)n1,.,84.0,69.8,84.8,54.5,.,70.2,62.1,SENP8 conf=65.1;SENP6 confirm=86.0;SENP7 conf=96.8;Casp3 select=95.0;Luc interf=.
CS(=O)(=O)c1ccc2nc(NC(=O)c3ccco3)sc2c1,.,.,.,.,.,.,/,/,
CCOc1cccc(C(=O)Nc2ccc3ccccc3c2)c1,.,92.9,88.4,92.2,19.2,.,47.0,37.3,SENP8 conf=.;SENP6 confirm=65.7;SENP7 conf=98.9;Casp3 select=.;Luc interf=.
O=C(Nc1nc2cc3c(cc2s1)OCCO3)c1ccco1,.,97,96,100,78,.,91,89,SENP8 conf=97;SENP6 confirm=98;SENP7 conf=102;Casp3 select=97;Luc interf=96
Cc1ccc(S(=O)(=O)Nc2ccccc2C(=O)N2CCN(C)CC2)cc1,.,.,.,.,.,.,/,/,
Cc1ccc2c(c1)Cc1nc3ccccc3nc1-2,.,98.0,96.4,99.8,26.8,.,70.9,62.6,SENP8 conf=.;SENP6 confirm=98.9;SENP7 conf=103.2;Casp3 select=97.6;Luc interf=68.2
Cc1c(CC(=O)N[C@H](C(=O)O)C(C)C)c(=O)oc2cc3c(cc12)CCC(C)(C)O3,.,.,.,.,27.4,.,34.6,14.2,
COC(=O)c1ccc2nc(-c3cccc(N)c3)cn2c1,.,.,.,66,36,.,71,54,SENP8 conf=60;SENP6 confirm=62;SENP7 conf=86;Casp3 select=86;Luc interf=69
C[C@@H]1CCCCO[C@@H](CN(C)Cc2ccc(Cl)c(Cl)c2)[C@@H](C)CN([C@H](C)CO)C(=O)c2cc(NC(=O)CCC(F)(F)F)ccc2O1,.,/,/,/,/,.,/,/,
COCc1cc(CNC(=O)C2CCC(=O)N(Cc3ccccc3OC)C2)[nH]n1 (centres undefined),.,.,.,.,.,.,/,/,
NC(=S)N/N=C/c1ccccc1[N+](=O)[O-],.,.,.,.,.,.,/,/,
CN(CCc1ccccc1)C(c1ccnc2ccccc12)c1nnnn1-c1ccc2c(c1)OCCO2 (centres undefined),.,/,/,/,/,.,/,/,
COC(=O)CCCn1cc(CN(C)C2CN(Cc3cn(CCCC(=O)OC)nn3)S(=O)(=O)C2)nn1 (centres undefined),.,/,/,/,/,.,/,/,
CCO/C=C1/C(=O)N(CC)c2ccccc21,.,.,.,.,.,.,/,/,
O=C(CSC(=S)N1CCCCC1)c1ccccc1,.,73.9,62.8,73.9,54.5,.,72.9,64.2,SENP8 conf=.;SENP6 confirm=62.9;SENP7 conf=90.1;Casp3 select=73.4;Luc interf=66.7
O=C(Nc1ccc(N2CCOCC2)cc1)c1cccc2ccccc12,.,.,.,.,.,.,/,/,
O=C(NCCOc1ccccc1F)c1ccc2c(=O)n3c(nc2c1)CCC3,.,.,.,.,/,.,/,/,
COc1ccccc1/C=C1\Cc2ccccc2C1=O,.,/,/,/,.,.,/,/,
COc1cc(C(=O)N2CCCCCCC2)ccc1OC1CCN(C(C)=O)CC1,.,.,.,.,.,.,/,/,
SMILES,SENP1 inh,SENP6 inh,SENP8 block-1,SENP7 block,HSP90 inh,SENP8 block-2,HSP90 inh confirm,luciferase ctr,others
CCN(Cc1nc2cc(Cl)ccc2c(=O)[nH]1)C(=O)CN1C(=O)NC2(CCCCC2C)C1=O (centres undefined),.,.,.,.,/,.,/,/,
Cc1cc(/C=N/Nc2ncnc(N)c2[N+](=O)[O-])c(C)n1-c1ccccc1,.,.,94,97,76,55,95,92,SENP8 conf=.;SENP6 confirm=61;SENP7 conf=95;Casp3 select=52;Luc interf=.
CC1CCC/C(=N/Nc2nc3ccccc3s2)C1 (centres undefined),.,.,56,54,47,.,25,12,SENP8 conf=.;SENP6 confirm=68;SENP7 conf=88;Casp3 select=.;Luc interf=52
CC(=O)c1sc(NC(=O)C2COc3ccccc3O2)nc1C (centres undefined),.,52.0,.,.,42.6,.,69.7,65.7,SENP8 conf=.;SENP6 confirm=.;SENP7 conf=62.1;Casp3 select=62.2;Luc interf=51.2
Cc1cccc(C(=O)N[C@@H](C)C(=O)N2CCN(c3ncccn3)CC2)c1,.,.,.,.,/,.,/,/,
CCc1sc(C(=O)Nc2ncccc2O)cc1C,.,69,.,66,22,.,52,42,SENP8 conf=62;SENP6 confirm=59;SENP7 conf=87;Casp3 select=83;Luc interf=64
COc1cc(NCCCCCCCN)c2ncccc2c1,.,94.1,89.5,95.2,80.5,.,.,.,SENP8 conf=69.6;SENP6 confirm=86.8;SENP7 conf=62.7;Casp3 select=97.2;Luc interf=.
Cc1oc(-c2nc3ccccc3n2C)cc1C(=O)c1ccccc1,.,94,85,.,17,.,57,46,SENP8 conf=94;SENP6 confirm=94;SENP7 conf=101;Casp3 select=94;Luc interf=93
O=c1c2ccccc2cnn1-c1ccc(Cl)nn1,.,.,.,.,.,.,/,/,
CCOc1cccc(C(=O)Nc2ccc3c(c2)OCCO3)c1,.,69.1,.,64.6,19.4,.,45.4,27.1,SENP8 conf=66.2;SENP6 confirm=63.1;SENP7 conf=89.2;Casp3 select=77.0;Luc interf=69.0
C=CCOc1c(Br)cc(/C=N/Nc2ccc(C(=O)O)cc2)cc1OCC,.,84.5,77.2,55.0,20.2,.,23.8,10.3,SENP8 conf=87.7;SENP6 confirm=86.8;SENP7 conf=94.2;Casp3 select=.;Luc interf=56.0
C/C(=N\Nc1ccc(C(=O)O)cc1)c1ccc(S(=O)(=O)NCc2ccco2)cc1,.,.,.,.,48,.,20,.,
